For data set [1], the target named is T1, Hepatocyte growth factor receptor (Homo sapiens, UniProt P08581). Briefly: Inhibition of MET kinase. Summed up: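 Cell-free MET kinase activity assay run over a range of inhibitor concentrations; IC50 taken as the concentration giving 50% inhibition of kinase activity; data as mean ± SD, n = 3.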
The target in data set [2] is T1, Hepatocyte growth factor receptor. Briefly: Inhibition of hepatocyte growth factor-induced MET phosphorylation in human HCT116 cells at 5 uM after 30 mins by immunoblot. Format: cell-based. Summed up:
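Whole-cell lysates immunoblotted for phospho-MET and total MET, with β-actin as loading control; densitometry with phospho-MET normalized to total MET.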

Data set [3] shares this target. Briefly: Inhibition of MET kinase by Dixon plot analysis. Summed up:
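MET kinase activity measured at several inhibitor concentrations; Dixon plot (1/V versus [I]) and Cornish-Bowden plot ([S]/V versus [I]) used to assign inhibition type; Ki derived by linear regression of the Dixon plot.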

Another data set has as its system Mus musculus. Briefly: Plasma concentration in po dosed mouse. Format: ADME, organism-based. Particulars: in vivo.
The subject of the next data set is Homo sapiens. Briefly: Plasma concentration in po dosed human. The format is ADME, organism-based. The conditions noted are these: in vivo.

Molecules are shown by their SMILES. Calls of active or inactive are those of the source. The rule behind the calls is not given here.

T1 sequence (P08581 whole entry): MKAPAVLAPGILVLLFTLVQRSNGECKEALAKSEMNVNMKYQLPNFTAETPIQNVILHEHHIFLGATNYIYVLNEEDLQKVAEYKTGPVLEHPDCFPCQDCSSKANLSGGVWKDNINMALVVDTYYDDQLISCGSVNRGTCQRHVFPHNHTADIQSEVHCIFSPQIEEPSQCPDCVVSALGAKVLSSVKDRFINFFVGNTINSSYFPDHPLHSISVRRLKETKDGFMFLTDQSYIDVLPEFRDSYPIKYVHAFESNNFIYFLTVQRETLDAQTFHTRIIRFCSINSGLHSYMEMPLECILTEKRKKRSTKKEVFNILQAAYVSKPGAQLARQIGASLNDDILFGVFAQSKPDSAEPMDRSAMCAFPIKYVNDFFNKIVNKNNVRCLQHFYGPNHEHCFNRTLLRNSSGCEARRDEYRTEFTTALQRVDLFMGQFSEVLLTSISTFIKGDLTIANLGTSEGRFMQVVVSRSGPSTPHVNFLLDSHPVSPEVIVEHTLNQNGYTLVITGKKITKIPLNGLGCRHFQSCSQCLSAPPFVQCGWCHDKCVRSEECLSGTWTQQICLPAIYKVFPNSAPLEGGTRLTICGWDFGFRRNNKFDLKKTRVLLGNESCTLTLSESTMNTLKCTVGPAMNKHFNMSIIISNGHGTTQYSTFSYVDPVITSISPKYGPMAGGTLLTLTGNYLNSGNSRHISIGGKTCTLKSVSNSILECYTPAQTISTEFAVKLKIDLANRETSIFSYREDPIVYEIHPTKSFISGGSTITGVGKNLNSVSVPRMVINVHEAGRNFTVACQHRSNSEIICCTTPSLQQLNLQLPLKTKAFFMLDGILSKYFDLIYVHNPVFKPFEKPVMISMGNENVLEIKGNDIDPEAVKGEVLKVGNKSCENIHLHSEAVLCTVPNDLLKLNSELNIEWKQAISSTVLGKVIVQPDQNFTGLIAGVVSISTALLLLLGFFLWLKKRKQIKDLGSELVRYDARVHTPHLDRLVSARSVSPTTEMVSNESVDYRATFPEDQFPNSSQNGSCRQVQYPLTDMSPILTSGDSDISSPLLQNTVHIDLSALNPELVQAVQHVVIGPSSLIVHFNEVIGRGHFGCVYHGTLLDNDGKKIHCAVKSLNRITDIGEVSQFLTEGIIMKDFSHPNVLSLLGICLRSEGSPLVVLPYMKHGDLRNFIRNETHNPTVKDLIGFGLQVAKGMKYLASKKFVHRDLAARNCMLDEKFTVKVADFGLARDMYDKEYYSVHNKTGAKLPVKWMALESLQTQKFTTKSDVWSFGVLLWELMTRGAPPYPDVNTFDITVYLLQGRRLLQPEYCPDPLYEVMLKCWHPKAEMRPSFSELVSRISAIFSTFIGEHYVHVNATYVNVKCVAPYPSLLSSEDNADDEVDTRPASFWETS

For `Oc1cc(O)c2c(c1)O[C@@H](c1ccc(O)c(O)c1)[C@H](O)C2`, in data set [1], the inhibition entry is “inactive”.
On to `O=C(O[C@@H]1Cc2c(O)cc(O)cc2O[C@@H]1c1ccc(O)c(O)c1)c1cc(O)c(O)c(O)c1` [EPICATECHIN GALLATE], for which 10 µM corresponded to half-maximal inhibition in data set [1] (IC50). Moreover, in data set [2], the inhibition entry is “Active”.
On to `O=C(O)c1cc(O)c(O)c(O)c1`, for which the inhibition entry in data set [1] is “inactive”.
Still for that read-out and setting: the entry for `Oc1cc(O)c2c(c1)O[C@H](c1ccc(O)c(O)c1)[C@H](O)C2` is “inactive”.
For the compound `Oc1cc(O)c2c(c1)O[C@H](c1cc(O)c(O)c(O)c1)[C@H](O)C2`, the inhibition entry in data set [1] is “inactive”.
`O=C(O[C@@H]1Cc2c(O)cc(O)cc2O[C@@H]1c1cc(O)c(O)c(O)c1)c1cc(O)c(O)c(O)c1` [EPIGALOCATECHIN GALLATE]: the Ki in data set [3] is 3.3 µM. Besides, the concentration turned out to be 9 µM with Mus musculus and 7.5 µM in the data set with Homo sapiens. For the same compound, in data set [1], the IC50 is 10 µM. Besides, the inhibition result in data set [2] was “Active”.
Regarding `O=C(O[C@@H]1Cc2c(O)cc(O)cc2O[C@H]1c1cc(O)c(O)c(O)c1)c1cc(O)c(O)c(O)c1` [GALLOCATECHIN GALLATE], the IC50 in data set [1] stood at 10 µM. Moreover, the inhibition result in data set [2] is “Active”.

The values are drawn from ChEMBL document CHEMBL1154634, “Tea catechins inhibit hepatocyte growth factor receptor (MET kinase) activity in human colon cancer cells: kinetic and molecular docking studies” (J Med Chem, 2009).
